Active and inactive are the calls of the source. The rule behind the calls is not given here.
Tests used:
[1] = molecular target: T1, Histamine H3 receptor (Homo sapiens, UniProt Q9Y5N1); assay: Displacement of [3H]Nalpha-Methylhistamine from recombinant human histamine H3 receptor expressed in HEK293 cell membranes after 90 mins by liquid scintillation counting analysis
[2] = system: Mus musculus; assay: Anticonvulsant activity in CF-1 albino mouse assessed as protection against maximal electroshock-induced seizures at 30 mg/kg, ip after 0.5 hrs; assay type: functional, organism-based
How it was run: (§1)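 Male CF-1 albino mice received compound i.p. as a suspension in 0.5% methylcellulose (30, 100 or 300 mg/kg). Maximal electroshock seizure test read 0.5 h and 4 h after dosing. Result given as animals protected/animals tested.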

[3] = system: Mus musculus; assay: Anticonvulsant activity in CF-1 albino mouse assessed as protection against maximal electroshock-induced seizures at 30 mg/kg, ip after 4 hrs; assay type: functional, organism-based; how it was run: as §1
[4] = system: Mus musculus; assay: Anticonvulsant activity in CF-1 albino mouse assessed as protection against maximal electroshock-induced seizures at 100 mg/kg, ip after 0.5 hrs; assay type: functional, organism-based; how it was run: as §1
[5] = system: Mus musculus; assay: Anticonvulsant activity in CF-1 albino mouse assessed as protection against maximal electroshock-induced seizures at 100 mg/kg, ip after 4 hrs; assay type: functional, organism-based; how it was run: as §1
[6] = system: Mus musculus; assay: Anticonvulsant activity in CF-1 albino mouse assessed as protection against subcutaneous pentetrazole-induced seizures at 30 mg/kg, ip after 0.5 hrs; assay type: functional, organism-based
[7] = system: Mus musculus; assay: Anticonvulsant activity in CF-1 albino mouse assessed as protection against subcutaneous pentetrazole-induced seizures at 30 mg/kg, ip after 4 hrs; assay type: functional, organism-based
[8] = system: Mus musculus; assay: Anticonvulsant activity in CF-1 albino mouse assessed as protection against subcutaneous pentetrazole-induced seizures at 100 mg/kg, ip after 0.5 hrs; assay type: functional, organism-based
[9] = system: Mus musculus; assay: Anticonvulsant activity in CF-1 albino mouse assessed as protection against subcutaneous pentetrazole-induced seizures at 300 mg/kg, ip after 0.5 hrs; assay type: functional, organism-based
[10] = system: Mus musculus; assay: Neurotoxicity in CF-1 albino mouse assessed as death at 300 mg/kg, ip after 0.5 hrs by rotarod test; assay type: toxicity, organism-based; conditions: in vivo
How it was run: (§2)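 Anticonvulsant Screening Program (NINDS) Phase 1 neurotoxicity screen in male albino CF-1 mice. Compounds were given i.p. as suspensions in 0.5% methylcellulose at 30, 100 and/or 300 mg/kg, and animals were observed 0.5 h and 4 h after dosing. The rotarod test was scored as number of animals showing toxicity over number tested, with the kind of toxicity recorded: inability to grasp rotorod, death, diarrhea, continuous seizure activity, loss of righting reflex, myoclonic jerks or tremors.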

[11] = system: Mus musculus; assay: Neurotoxicity in CF-1 albino mouse assessed as diarrhea at 300 mg/kg, ip after 0.5 hrs by rotarod test; assay type: toxicity, organism-based; conditions: in vivo; how it was run: as §2
[12] = system: Mus musculus; assay: Neurotoxicity in CF-1 albino mouse assessed as continuous seizure activity at 300 mg/kg, ip after 0.5 hrs by rotarod test; assay type: toxicity, organism-based; conditions: in vivo; how it was run: as §2
[13] = system: Mus musculus; assay: Neurotoxicity in CF-1 albino mouse at 30 mg/kg, ip after 4 hrs by rotarod test; assay type: toxicity, organism-based; conditions: in vivo
How it was run: (§3)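 Male CF-1 mice were dosed i.p. with compound suspended in 0.5% methylcellulose (30, 100 or 300 mg/kg). Neurotoxicity was scored by rotarod 0.5 h and 4 h after dosing, as animals showing toxicity/animals tested. Type of toxicity was noted, e.g. inability to grasp the rod, tremors, death.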

[14] = system: Mus musculus; assay: Neurotoxicity in CF-1 albino mouse assessed as death at 300 mg/kg, ip after 0.5 hrs by rotarod test; conditions: in vivo
[15] = molecular target: T1, Histamine H3 receptor; assay: Displacement of [125I]Iodoproxyfan from recombinant human histamine H3 receptor expressed in CHOK1 cell membranes after 90 mins
How it was run: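 Membranes of CHO-K1 cells expressing hH3R were incubated 90 min at 25 °C, shaken at 250 rpm, with [125I]iodoproxyfan (16–50 pM) and test compound. Nonspecific binding was defined with 1 μM imetit. Separation by filtration on PEI-treated GF/B filters. Ki obtained from IC50 by Cheng-Prusoff.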

[16] = system: HEK293; assay: Cytotoxicity against HEK293 cells assessed as reduction in cell viability after 48 hrs by EZ4U Non-radioactive cell proliferation assay; assay type: cell-based; conditions: Homo sapiens, HEK293, 48 h
How it was run: (§4)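 IMR-32 cells (2×10^4/well) or HEK-293 cells (1.5×10^4/well) in DMEM with 10% FBS were preincubated 24 h at 37 °C, 5% CO2. Compounds from 25 mM DMSO stocks were added at final 0.01–250 μM, with DMSO ≤1%. After 48 h, EZ4U label was added for 5 h and absorbance read at 492 nm.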

[17] = system: IMR-32; assay: Cytotoxicity against human IMR32 cells assessed as reduction in cell viability after 48 hrs by EZ4U Non-radioactive cell proliferation assay; assay type: cell-based; conditions: IMR-32, 48 h; how it was run: as §4
[18] = molecular target: CYP3A4 (Homo sapiens, UniProt P08684); assay: Activation of recombinant human CYP3A4 using Luciferin-BE as substrate at 25 uM in presence of NADPH by P450-Glo luminescence assay relative to control; assay type: ADME; conditions: recombinant human CYP3A4, probe Luciferin-PPXE, in the assay text read “Luciferin-PPXE” for “Luciferin-BE”, read-out: Activity
How it was run: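 Recombinant human CYP3A4 P450-Glo luminescence assay: enzyme converts luciferin substrate to D-luciferin, then firefly luciferase is added and light output read as a measure of CYP3A4 activity. Final ligand concentrations 0.025–25 μM.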

[19] = system: Mus musculus; assay: Anticonvulsant activity in CF-1 albino mouse assessed as protection against subcutaneous pentetrazole-induced seizures at 100 mg/kg, ip after 4 hrs; assay type: functional, organism-based
[20] = system: Mus musculus; assay: Neurotoxicity in CF-1 albino mouse at 30 mg/kg, ip after 0.5 hrs by rotarod test; assay type: toxicity, organism-based; conditions: in vivo; how it was run: as §3
[21] = Lipophilicity of compound by RP-TLC analysis; assay type: physicochemical; conditions: methanol:acetic acid:water
How it was run: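 Reversed-phase TLC on RP-18 plates with methanol:acetic acid:water mobile phase (acid constant at 10%, methanol 85–55% in 5% steps). Spots visualised with iodine. RM values were derived from Rf and extrapolated to zero methanol to give RM0.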

[22] = Drug metabolism in pooled human liver microsomes assessed as 2-(4-(5-(azepan-1-yl)pentyloxy)phenyl)propan-1-ol metabolite formation at 50 uM after 2 hrs in presence of NADPH by LC/MS analysis; assay type: ADME, microsome
How it was run: (§5)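 Pooled human liver microsomes (1 mg/ml) in 0.1 M Tris-HCl pH 7.4 with compound at 50 μM. After 5 min preincubation at 37 °C, reaction was started with NADPH regeneration system and run 2 h at 37 °C. Stopped with cold methanol and centrifuged. Supernatant analysed by UPLC-ESI tandem quadrupole MS.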

[23] = Safety index, ratio of compound IC50 to doxorubicin IC50 for HEK293 cells after 48 hrs by EZ4U non-radioactive cell proliferation assay; assay type: ADME, cell-based; conditions: human, read-out: Ratio IC50
[24] = Safety index, ratio of compound IC50 to doxorubicin IC50 for human IMR32 cells after 48 hrs by EZ4U Non-radioactive cell proliferation assay; assay type: ADME, cell-based; conditions: IMR-32 cells, read-out: Ratio IC50
[25] = system: Mus musculus; assay: Neurotoxicity in CF-1 albino mouse assessed as diarrhea at 100 mg/kg, ip after 0.5 hrs by rotarod test; assay type: toxicity, organism-based; conditions: in vivo; how it was run: as §2
[26] = system: Mus musculus; assay: Anticonvulsant activity in CF-1 albino mouse assessed as protection against maximal electroshock-induced seizures at 300 mg/kg, ip after 0.5 hrs; assay type: functional, organism-based; how it was run: as §1
[27] = system: Mus musculus; assay: Neurotoxicity in CF-1 albino mouse assessed as tremor at 30 mg/kg, ip after 0.5 hrs by rotarod test; assay type: toxicity, organism-based; conditions: in vivo, 100 mg/kg, in the assay text read “100 mg/kg” for “30 mg/kg”; how it was run: as §3
[28] = system: Mus musculus; assay: Neurotoxicity in CF-1 albino mouse assessed as continuous seizure activity at 100 mg/kg, ip after 0.5 hrs by rotarod test; assay type: toxicity, organism-based; conditions: in vivo; how it was run: as §2
[29] = system: Mus musculus; assay: Anticonvulsant activity in CF-1 albino mouse assessed as protection against subcutaneous pentetrazole-induced seizures at 300 mg/kg, ip after 4 hrs; assay type: functional, organism-based
[30] = system: Mus musculus; assay: Neurotoxicity in CF-1 albino mouse assessed as unable to grasp at 100 mg/kg, ip after 0.5 hrs by rotarod test; assay type: toxicity, organism-based; conditions: in vivo; how it was run: as §2
[31] = system: Mus musculus; assay: Neurotoxicity in CF-1 albino mouse assessed as death at 100 mg/kg, ip after 4 hrs by rotarod test; assay type: toxicity, organism-based; conditions: in vivo; how it was run: as §2
[32] = system: Mus musculus; assay: Neurotoxicity in CF-1 albino mouse assessed as death at 300 mg/kg, ip after 4 hrs by rotarod test; assay type: toxicity, organism-based; conditions: in vivo; how it was run: as §2
[33] = system: Mus musculus; assay: Neurotoxicity in CF-1 albino mouse at 100 mg/kg, ip after 0.5 hrs by rotarod test; assay type: toxicity, organism-based; conditions: in vivo; how it was run: as §2
[34] = system: Mus musculus; assay: Neurotoxicity in CF-1 albino mouse at 100 mg/kg, ip after 4 hrs by rotarod test; assay type: toxicity, organism-based; conditions: in vivo; how it was run: as §3
[35] = system: Mus musculus; assay: Neurotoxicity in CF-1 albino mouse at 300 mg/kg, ip after 4 hrs by rotarod test; assay type: toxicity, organism-based; conditions: in vivo; how it was run: as §2
[36] = system: Mus musculus; assay: […] in po dosed mouse brain assessed as activation in HA release measured after 90 mins; assay type: functional; conditions: 1.5 h
[37] = Drug level in pooled human liver microsomes treated with 50 uM 1-(5-(4-(tert-Pentyl)phenoxy)pentyl)azepane hydrogen oxalate after 2 hrs in presence of NADPH by LC/MS analysis; assay type: ADME, microsome; how it was run: as §5
[38] = system: Mus musculus; assay: Neurotoxicity in CF-1 albino mouse assessed as unable to grasp at 30 mg/kg, ip after 0.5 hrs by rotarod test; assay type: toxicity, organism-based; conditions: in vivo, 100 mg/kg, in the assay text read “100 mg/kg” for “30 mg/kg”; how it was run: as §3

T1 sequence (Q9Y5N1 whole entry): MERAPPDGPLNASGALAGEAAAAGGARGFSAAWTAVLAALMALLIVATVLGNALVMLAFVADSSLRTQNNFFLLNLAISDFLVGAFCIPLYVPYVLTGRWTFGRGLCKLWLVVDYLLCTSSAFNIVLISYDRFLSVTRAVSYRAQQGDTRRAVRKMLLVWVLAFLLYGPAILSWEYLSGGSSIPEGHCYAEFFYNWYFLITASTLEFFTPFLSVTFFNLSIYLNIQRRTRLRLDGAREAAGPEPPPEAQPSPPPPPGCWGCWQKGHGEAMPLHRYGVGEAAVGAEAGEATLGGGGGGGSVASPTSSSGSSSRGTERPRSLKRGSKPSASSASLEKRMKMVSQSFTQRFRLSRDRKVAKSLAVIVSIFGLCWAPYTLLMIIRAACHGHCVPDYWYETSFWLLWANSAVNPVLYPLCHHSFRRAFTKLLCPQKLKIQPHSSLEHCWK
Chain of CYP3A4 (P08684 whole entry): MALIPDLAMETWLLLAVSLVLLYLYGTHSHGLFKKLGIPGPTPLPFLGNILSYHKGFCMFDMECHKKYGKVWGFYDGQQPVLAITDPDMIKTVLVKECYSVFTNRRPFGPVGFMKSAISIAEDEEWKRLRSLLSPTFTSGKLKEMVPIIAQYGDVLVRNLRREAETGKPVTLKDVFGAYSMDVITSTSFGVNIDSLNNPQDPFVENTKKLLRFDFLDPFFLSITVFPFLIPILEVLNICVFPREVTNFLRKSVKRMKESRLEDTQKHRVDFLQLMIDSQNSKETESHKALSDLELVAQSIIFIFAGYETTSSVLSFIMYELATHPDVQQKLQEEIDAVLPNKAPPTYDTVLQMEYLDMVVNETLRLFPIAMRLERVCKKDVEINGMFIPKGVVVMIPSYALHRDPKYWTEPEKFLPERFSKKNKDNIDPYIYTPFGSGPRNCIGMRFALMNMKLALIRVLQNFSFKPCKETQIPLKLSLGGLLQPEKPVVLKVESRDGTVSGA

SMILES | Activity [2] | Activity [3] | Activity [4] | Activity [5] | Activity [6] | Activity [7] | Activity [8] | Activity [13] | Activity [14] | Ki [15] [nM] | Activity [19] | Rm [21] | Activity [26] | further results
CCC(C)(C)c1ccc(OCCCCN2CCC(C)CC2)cc1.O=C(O)C(=O)O | Active | inactive | Active | inactive | inactive | inactive | Active | Non-Toxic | Toxic |  |  |  |  | Ki [1]: 238 nM; Activity [9]: Active; Activity [10]: Toxic; Activity [11]: Toxic; Activity [12]: Toxic
CCC(C)(C)c1ccc(OCCCCCN2CCCCCC2)cc1.O=C(O)C(=O)O | Active | inactive | Active |  | inactive | inactive | inactive | Non-Toxic |  | 21.4 | inactive | 2.389 |  | IC50 [16]: 39400 nM; IC50 [17]: 12300 nM; activity at 25 µM [18]: 76%; Activity [20]: Non-Toxic; Drug metabolism [22]: Metabolite_Detected; selectivity ratio at 48 h [23]: 50 to 90; selectivity ratio at 48 h [24]: > 1000
CCC(C)(C)c1ccc(OCCCCN2CCCCCC2)cc1.O=C(O)C(=O)O | inactive | inactive | Active | Active |  |  |  | Non-Toxic | Toxic |  |  | 2.292 |  | Ki [1]: 68 nM; Activity [10]: Toxic; Activity [11]: Toxic; Activity [25]: Toxic
CCC(C)(C)c1ccc(OCCCCCCN2CCCC(C)C2)cc1.O=C(O)C(=O)O (centres undefined) | Active | inactive | Active | Active | inactive | inactive | inactive | Non-Toxic | Toxic | 33.8 | inactive | 2.521 | Active | Activity [27]: Toxic; Activity [28]: Toxic
CCC(C)(C)c1ccc(OCCCCCCCCN2CCC(C)CC2)cc1.O=C(O)C(=O)O | Active | inactive |  | Active | inactive | inactive | inactive |  | Toxic | 308 | inactive |  | Active | Activity [9]: inactive; Activity [29]: inactive; Activity [30]: Toxic; Activity [31]: Toxic; Activity [32]: Toxic; Activity [33]: Toxic
CCC(C)(C)c1ccc(OCCCCCCCN2CCCCC2)cc1.O=C(O)C(=O)O | inactive | inactive | Active | inactive | inactive | inactive | inactive | Non-Toxic | Toxic | 55 | inactive | 2.624 | Active | Activity [30]: Toxic; Activity [34]: Non-Toxic; Activity [35]: Non-Toxic
Clc1ccc(CCCOCCCN2CCCCC2)cc1 [PITOLISANT] |  |  |  |  |  |  |  |  |  |  |  |  |  | ED50 [36]: 1.5 mg/kg
CC(CO)c1ccc(OCCCCCN2CCCCCC2)cc1 (centres undefined) |  |  |  |  |  |  |  |  |  |  |  |  |  | Drug uptake [37]: Active
CCC(C)(C)c1ccc(OCCCCCCN2CCCCCC2)cc1.O=C(O)C(=O)O | inactive | inactive | Active | inactive | inactive | inactive | inactive | Non-Toxic | Toxic | 41.2 | inactive | 2.567 |  | Activity [38]: Toxic

From ChEMBL document CHEMBL4219023, “Synthesis and biological activity of novel tert-amylphenoxyalkyl (homo)piperidine derivatives as histamine H3R ligands” (Bioorg Med Chem, 2017)
